Results taken from PMC12530853 (RSC Advances, 2025).
≈ marks a conversion by molar mass, not a printed value.

Legend:
C. albicans ATCC 10231 = assay: Minimum inhibitory concentration; format: cell-based; details: Candida albicans, ATCC10231, read-out: Minimum inhibitory concentration (MIC) C. albicans ATCC 10231
Method in brief: (§1)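 Exponential-phase yeast were washed three times in PBS and suspended at 1 × 10^3 CFU/mL in RPMI 1640. Test compound and fluconazole comparator were twofold serially diluted in microplates, each concentration in triplicate wells. Growth was read as OD600, from which the MIC was determined.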

C. albicans ATCC 14053 = assay: Minimum inhibitory concentration; format: cell-based; details: Candida albicans, ATCC14053, read-out: Minimum inhibitory concentration (MIC) C. albicans ATCC 14053
Method in brief: as §1

C. albicans ATCC 24433 = assay: Activity against additional fungal strains; format: cell-based; details: Table 2; no quantity or unit printed
Method in brief: (§2)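 Fungi in exponential phase were washed three times in PBS and resuspended at 1 × 10^3 CFU mL−1 in RPMI 1640. Test compound and fluconazole were serially diluted twofold in 96-well plates, in triplicate wells per concentration. MIC was derived from OD600 readings.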

FO MYA 3461 = assay: Activity against additional fungal strains; format: cell-based; details: Table 2; no quantity or unit printed
Method in brief: as §2

F. solani 46492 = assay: Activity against additional fungal strains; format: cell-based; details: Table 2; no quantity or unit printed
Method in brief: as §2

[1] = system: A. brasiliensis TCC 16404; assay: Activity against additional fungal strains; format: cell-based; details: Table 2; no quantity or unit printed
Method in brief: as §2

F. solani 52628 = assay: Activity against additional fungal strains; format: cell-based; details: Table 2; no quantity or unit printed
Method in brief: as §2

C. albicans ATCC 90028 = assay: Activity against additional fungal strains; format: cell-based; details: Table 2; no quantity or unit printed
Method in brief: as §2

Candida albicans = details: lack of antifungal activity; cited from earlier work

Row | SMILES | MIC (C. albicans ATCC 10231) [µg/mL] | MIC (C. albicans ATCC 14053) [µg/mL] | also measured
1 | Clc1ccc(C=Nc2ncn[nH]2)cc1 [3g, 1-(4-Chlorophenyl)-N-(1H-1,2,4-triazol-5-yl)methanimine] | > 256 | > 256 | 
2 | C(=Nc1ncn[nH]1)c1ccncc1 [3h, 1-(Pyridin-4-yl)-N-(1H-1,2,4-triazol-5-yl)methanimine] | > 256 | > 256 | 
3 | O=[N+]([O-])c1ccc(C=Nc2ncn[nH]2)cc1 [3i, 1-(4-Nitrophenyl)-N-(1H-1,2,4-triazol-5-yl)methanimine] | 128 (≈ 589 µM) | 128 (≈ 589 µM) | 
4 | COc1ccc(C=Nc2ncn[nH]2)cc1 [3j, 1-(4-Methoxyphenyl)-N-(1H-1,2,4-triazol-5-yl)methanimine] | > 256 | > 256 | 
5 | Oc1ccc(C=Nc2ncn[nH]2)cc1 [3k, 4-{[(1H-1,2,4-Triazol-5-yl)imino]methyl}phenol] | > 256 | > 256 | 
6 | O=C(O)c1ccc(C=Nc2ncn[nH]2)cc1 [3l, 4-{[(1H-1,2,4-Triazol-5-yl)imino]methyl}benzoic acid] | > 256 | > 256 | 
7 | C[C@@H]1C/C=C/C=C/C=C/C=C/[C@H](O[C@@H]2O[C@H](C)[C@@H](O)[C@H](N)[C@@H]2O)C[C@@H]2O[C@](O)(C[C@@H](O)C[C@H]3O[C@@H]3/C=C/C(=O)O1)C[C@H](O)[C@H]2C(=O)O [Natamycin, reference compound] | 8 (≈ 12 µM) | 8 (≈ 12 µM) | Interaction against varied fungal strains: C. albicans ATCC 24433 (C. albicans ATCC 24433): 8; Interaction against varied fungal strains: FO MYA 3461 (FO MYA 3461): 8; Interaction against varied fungal strains: F. solani 46492 (F. solani 46492): 8; Interaction against varied fungal strains: A. brasiliensis TCC 16404 [1]: 8; Interaction against varied fungal strains: F. solani 52628 (F. solani 52628): 8; Interaction against varied fungal strains: C. albicans ATCC 90028 (C. albicans ATCC 90028): 8
8 | O=C(NC[C@@H](c1ccccc1)n1ccnc1)c1ccc(-c2ccc(Cl)cc2)cc1 [VID400] |  |  | MIC against Candida albicans (Candida albicans): > 128 µg/mL
